From ChEMBL document CHEMBL3124905, “Isothiocoumarin-3-carboxylic acid derivatives: synthesis, anticancer and antitrypanosomal activity evaluation” (Eur J Med Chem, 2014)

Legend:
Assay type in all cases: functional
[1] = Growth inhibition of human RXF393 cells after 48 hrs by SRB assay; conditions: RXF 393, 48 h; for TGI: read-out: pTGI (converted)
Procedure, shortened: (§1)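 NCI five-dose assay against the ~60-cell-line panel (nine cancer types). Tenfold dilutions from 10−4 to 10−8 M were used with continuous 48-h exposure and SRB absorbance readout. Percent growth was computed from time-zero, control and treated absorbances. GI50 is the concentration giving 50% lower net protein increase than controls. Values not reached are reported as beyond the tested range.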

[2] = Growth inhibition of human SNB cells after 48 hrs by SRB assay; procedure, shortened: as §1
[3] = Growth inhibition of human HOP92 cells after 48 hrs by SRB assay; conditions: HOP-92, 48 h; procedure, shortened: as §1
[4] = test system: NCI/ADR-RES; assay: Growth inhibition of human NCI/ADR-RES cells after 48 hrs by SRB assay; procedure, shortened: as §1
[5] = test system: MCF7; assay: Anticancer activity against human MCF7 cells assessed as cell growth at 100 uM after 48 hrs by SRB assay; conditions: MCF7, 48 h, read-out: Activity
Procedure, shortened: (§2)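 NCI one-dose primary screen on a three-line panel (breast MCF7, lung NCI-H460, CNS SF-268). Cells were inoculated and preincubated 24–48 h, then exposed to a single concentration of 10−4 M for 48 h. The endpoint was sulforhodamine B protein staining, and results are expressed as percent growth relative to untreated control cells. Negative values denote cytotoxicity.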

[6] = Growth inhibition of human HCC2998 cells after 48 hrs by SRB assay; conditions: HCC 2998, 48 h; procedure, shortened: as §1
[7] = test system: TK-10; assay: Growth inhibition of human TK10 cells after 48 hrs by SRB assay; conditions: TK-10, 48 h
Procedure, shortened: (§3)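 NCI ~60-cell-line five-dose screen. Cells were preincubated 24-48 h, then given compound at 10-fold dilutions from 10^-4 to 10^-8 M with 48 h continuous exposure. SRB protein stain was read by absorbance at time zero, in untreated control and with drug. GI50 was derived from [(Ti-Tz)/(C-Tz)]x100=50, TGI from Ti=Tz, and LC50 from [(Ti-Tz)/Tz]x100=-50.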

[8] = test system: OVCAR-8; assay: Growth inhibition of human OVCAR8 cells after 48 hrs by SRB assay; conditions: OVCAR-8, 48 h; procedure, shortened: as §1
[9] = test system: A549; assay: Growth inhibition of human A549/ATCC cells after 48 hrs by SRB assay; conditions: A549, 48 h; procedure, shortened: as §1
[10] = Growth inhibition of human […] cells after 48 hrs by SRB assay; procedure, shortened: as §1
[11] = test system: ACHN; assay: Growth inhibition of human ACHN cells after 48 hrs by SRB assay; procedure, shortened: as §1
[12] = test system: NCI-H460; assay: Anticancer activity against human NCI-H460 cells assessed as cell growth at 100 uM after 48 hrs by SRB assay; conditions: NCI-H460, 48 h, read-out: Activity; procedure, shortened: as §2
[13] = test system: U-251; assay: Growth inhibition of human U251 cells after 48 hrs by SRB assay; conditions: U-251, 48 h; procedure, shortened: as §3
[14] = Growth inhibition of human OVCAR5 cells after 48 hrs by SRB assay; conditions: OVCAR-5, 48 h; procedure, shortened: as §1
[15] = test system: NCI-H522; assay: Growth inhibition of human NCI-H522 cells after 48 hrs by SRB assay; conditions: NCI-H522, 48 h; procedure, shortened: as §1
[16] = test system: SF-268; assay: Anticancer activity against human SF268 cells assessed as cell growth at 100 uM after 48 hrs by SRB assay; conditions: SF-268, 48 h, read-out: Activity; procedure, shortened: as §2
[17] = test system: HCT-116; assay: Growth inhibition of human HCT116 cells after 48 hrs by SRB assay; conditions: HCT-116, 48 h; procedure, shortened: as §1
[18] = test system: UACC-62; assay: Growth inhibition of human UACC62 cells after 48 hrs by SRB assay; conditions: UACC-62, 48 h; procedure, shortened: as §3
[19] = test system: SF-295; assay: Growth inhibition of human SF295 cells after 48 hrs by SRB assay; conditions: SF-295, 48 h; procedure, shortened: as §1
[20] = test system: 786-0; assay: Growth inhibition of human 786-0 cells after 48 hrs by SRB assay; conditions: 786-0, 48 h; procedure, shortened: as §1

Structure (SMILES): COc1ccc2cc(C(=O)OC(C)C)sc(=O)c2c1OC
- GI50 [1]: 20 µM
- TGI [1]: 45.7 µM
- GI50 [2]: 23.4 µM
- TGI ([2]; read-out: pTGI (converted)): 53.7 µM
- GI50 [3]: 28.8 µM
- TGI ([3]; read-out: pTGI (converted)): 85.1 µM

Structure (SMILES): COc1ccc2cc(C(=O)Nc3ccc(F)cc3)sc(=O)c2c1OC
- GI50 [4]: 12.6 µM
- TGI ([4]; read-out: pTGI (converted)): > 100 µM
- growth at 100 µM [5]: 55%
- GI50 [6]: 14.1 µM
- TGI ([6]; read-out: pTGI (converted)): 49 µM
- GI50 [7]: 15.1 µM
- TGI ([7]; read-out: pTGI (converted)): 33.1 µM
- GI50 [8]: 12.3 µM
- TGI ([8]; read-out: pTGI (converted)): 67.6 µM
- GI50 [9]: 18.6 µM
- TGI ([9]; read-out: pTGI): > 100 µM
- GI50 [10]: 6.76 µM
- TGI ([10]; read-out: pTGI (converted)): 22.9 µM
- GI50 [11]: 7.08 µM
- TGI ([11]; read-out: pTGI (converted)): 26.9 µM
- GI50 [1]: 10.7 µM
- TGI [1]: 33.9 µM
- growth at 100 µM [12]: 11%
- GI50 [13]: 5.5 µM
- TGI ([13]; read-out: pTGI (converted)): 20.4 µM
- GI50 [14]: 18.6 µM
- TGI ([14]; read-out: pTGI (converted)): 61.7 µM
- GI50 [15]: 18.2 µM
- TGI ([15]; read-out: pTGI (converted)): 70.8 µM
- growth at 100 µM [16]: 60%
- GI50 [17]: 14.1 µM
- TGI ([17]; read-out: pTGI (converted)): 40.7 µM
- GI50 [18]: 19.5 µM
- TGI ([18]; read-out: pTGI (converted)): 52.5 µM
- GI50 [19]: 18.2 µM
- TGI ([19]; read-out: pTGI (converted)): 51.3 µM
- GI50 [20]: 11.5 µM
- TGI ([20]; read-out: pTGI (converted)): 41.7 µM
